Measurements as given in ChEMBL document CHEMBL4831489, “Design and synthesis of the first indole-based blockers of Panx-1 channel” (Eur J Med Chem, 2021).
Activity calls are given as the source filed them.

Tests used:
[1] = target: Pannexin-1 (Mus musculus) (UniProt Q9JIP4); assay: Inhibition of mouse Panx-1 expressed in Xenopus laevis oocytes assessed as inhibition of membrane current cells held at -60 mV and voltage steps to +60 mV in presence of CBX at 50 uM measured by Whole cell voltage clamp assay relative to control; assay type: cell-based; conditions: Oocyte
Outline: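 Xenopus oocytes expressing Panx-1 were studied by two-electrode voltage clamp (3 M KCl electrodes) under continuous perfusion with OR2 Ringer, pH 7.5. Cells were held at −60 mV, with 5 s steps to +60 mV at 0.1 Hz. Compounds were screened at 50 µM and inhibition expressed as % of membrane current, n = 1–3 oocytes.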

[2] = target: Gap junction beta-1 protein (Homo sapiens) (UniProt P08034); assay: Inhibition of wild type Cx32(E143) (unknown origin) expressed in Xenopus laevis oocytes assessed as at holding potential of -10 mV and stepped in 5 mV test pulses of 5 sec duration at 10 uM measured by Voltage clamp assay relative to control; assay type: cell-based; conditions: Oocyte
[3] = target: T1, P2X purinoceptor 7 (Homo sapiens) (UniProt Q99572); assay: Inhibition of human P2X7R expressed in Xenopus laevis oocytes assessed as inhibition of BzATP-induced cell membrane current at 10 uM measured by Whole cell voltage clamp assay relative to control; assay type: cell-based; conditions: Oocyte
T1 sequence (whole entry): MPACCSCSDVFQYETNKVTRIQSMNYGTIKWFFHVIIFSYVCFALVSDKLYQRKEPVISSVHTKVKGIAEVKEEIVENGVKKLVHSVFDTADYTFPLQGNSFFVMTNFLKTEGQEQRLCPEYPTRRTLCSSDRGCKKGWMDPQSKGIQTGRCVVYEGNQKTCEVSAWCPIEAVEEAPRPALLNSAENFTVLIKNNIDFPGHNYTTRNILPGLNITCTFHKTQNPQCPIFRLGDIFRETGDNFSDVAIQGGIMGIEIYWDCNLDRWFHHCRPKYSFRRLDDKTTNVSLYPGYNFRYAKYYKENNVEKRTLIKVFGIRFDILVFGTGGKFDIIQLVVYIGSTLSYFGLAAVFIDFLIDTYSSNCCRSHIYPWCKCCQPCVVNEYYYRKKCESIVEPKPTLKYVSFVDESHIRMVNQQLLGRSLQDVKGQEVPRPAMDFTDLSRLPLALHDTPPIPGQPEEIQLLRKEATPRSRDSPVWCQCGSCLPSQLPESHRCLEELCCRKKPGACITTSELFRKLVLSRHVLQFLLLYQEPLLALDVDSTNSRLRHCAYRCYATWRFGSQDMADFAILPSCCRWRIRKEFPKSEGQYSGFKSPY

Pannexin-1 = Pannexin-1 (Mus musculus, UniProt Q9JIP4); assay: Inhibition of mouse Panx-1 expressed in Xenopus laevis oocytes assessed as inhibition of membrane current cells held at -60 mV and voltage steps to +60 mV in presence of CBX measured by Whole cell voltage clamp assay relative to control; assay type: cell-based, Oocyte
Outline: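 Two-electrode voltage clamp of Panx-1-expressing Xenopus oocytes perfused with OR2, pH 7.5. Holding potential −60 mV, with repetitive 5 s steps to +60 mV at 0.1 Hz. Compound was applied at increasing concentrations to build dose–response curves and derive IC50.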

Mus musculus [4] = organism: Mus musculus; assay: Antiallodynic activity in oxaliplatin-induced neuropathy pain CD-1 mouse model assessed as reversal of enhancement of pain threshold at 0.3 to 1 nmol, IT measured after 80 mins by cold plate assay; assay type: functional, organism-based; conditions: dose 0.3-1 nmol
Outline: (§1)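 Male CD-1 mice (22–25 g) given oxaliplatin 2.4 mg kg⁻¹ i.p. in 5% glucose on days 1–2, 5–9 and 12–14. Test agents were dissolved in saline and injected intrathecally (5 µl, L4–L5) at 0.1–1 nmol from day 14. Cold plate held at 4 °C. Latency to first paw lift/lick was recorded every 15 min.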

Mus musculus [5] = organism: Mus musculus; assay: Antiallodynic activity in oxaliplatin-induced neuropathy pain CD-1 mouse model assessed as reversal of enhancement of pain threshold at 1 nmol, IT measured after 60 to 105 mins by cold plate assay; assay type: functional, organism-based; conditions: time 60-105 min; outline: as §1
Mus musculus [6] = organism: Mus musculus; assay: Antiallodynic activity in oxaliplatin-induced neuropathy pain CD-1 mouse model assessed as reversal of enhancement of pain threshold at 0.3 nmol, IT measured after 45 mins by cold plate assay; assay type: functional, organism-based; outline: as §1
Mus musculus [7] = assay: Antiallodynic activity in oxaliplatin-induced neuropathy pain IT dosed CD-1 mouse model assessed as reversal of enhancement of pain threshold by measuring minimum effective dose measured 60 to 75 mins by cold plate assay; assay type: functional, organism-based; conditions: dose 0.3 nmol, time 60-75 min
Outline: (§2)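 Male CD-1 mice (22–25 g) were given oxaliplatin 2.4 mg kg−1 i.p. in 5% glucose on days 1–2, 5–9 and 12–14, with vehicle controls. Behavioural tests were done on day 15. Compounds in saline were injected intrathecally at L4–L5 at 0.1–1 nmol. Mice were placed on a 4 °C cold plate, and latency to the first hind-paw lifting or licking was recorded every 15 min.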

Mus musculus [8] = organism: Mus musculus; assay: Antiallodynic activity in oxaliplatin-induced neuropathy pain CD-1 mouse model assessed as reversal of enhancement of pain threshold at 1 nmol, IT measured after 45 to 90 mins by cold plate assay; assay type: functional, organism-based; conditions: time 45-90 min; outline: as §2

Gap junction beta-1 protein (Homo sapiens), sequence (P08034 whole entry): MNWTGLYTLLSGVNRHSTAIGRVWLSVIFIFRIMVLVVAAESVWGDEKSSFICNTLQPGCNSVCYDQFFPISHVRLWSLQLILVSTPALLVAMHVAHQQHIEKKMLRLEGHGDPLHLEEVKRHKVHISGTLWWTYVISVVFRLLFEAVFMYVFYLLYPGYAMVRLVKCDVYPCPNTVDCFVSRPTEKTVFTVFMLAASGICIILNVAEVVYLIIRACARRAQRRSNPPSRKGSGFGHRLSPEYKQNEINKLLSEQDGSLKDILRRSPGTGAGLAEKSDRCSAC
Pannexin-1, sequence (Q9JIP4 whole entry, the tested form may be a part): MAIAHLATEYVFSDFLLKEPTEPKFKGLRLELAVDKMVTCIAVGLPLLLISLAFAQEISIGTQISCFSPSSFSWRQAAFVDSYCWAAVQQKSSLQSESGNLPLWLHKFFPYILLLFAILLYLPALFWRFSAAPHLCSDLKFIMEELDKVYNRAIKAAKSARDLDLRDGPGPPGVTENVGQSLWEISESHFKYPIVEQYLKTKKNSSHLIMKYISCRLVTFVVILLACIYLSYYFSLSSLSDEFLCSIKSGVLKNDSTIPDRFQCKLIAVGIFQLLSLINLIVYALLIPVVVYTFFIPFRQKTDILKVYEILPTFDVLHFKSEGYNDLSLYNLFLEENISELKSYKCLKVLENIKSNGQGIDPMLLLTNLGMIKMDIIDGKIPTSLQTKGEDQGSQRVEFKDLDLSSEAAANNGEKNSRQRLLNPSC
Pannexin-1 (Mus musculus), sequence (Q9JIP4 whole entry, the tested form may be a part): as above

`O=C(O)c1ccc(CCn2cc(C(=O)O)c3cc([N+](=O)[O-])ccc32)cc1` showed an inhibition [1] of 73%.

`O=C(O)c1cn(CCCCCc2ccccc2)c2ccc([N+](=O)[O-])cc12` showed an inhibition [1] of 32.3%.

`O=C(O)c1cn(Cc2ccccc2)c2ccc(N(Cc3ccccc3)Cc3ccccc3)cc12` gave an inhibition [1] of 19.5%.

`NS(=O)(=O)c1ccc2c(c1)cc(C(=O)O)n2Cc1ccccc1` showed an inhibition [2] of 15%, an inhibition [3] of 15% and an inhibition [1] of 29.3%.

In the case of `O=C(O)c1cn(Cc2ccccc2)c2ccc([N+](=O)[O-])cc12`, the IC50 (Pannexin-1) is reported as 27.5 µM and the inhibition [1] is reported as 65%.

`O=C(O)c1cc2cc(S(=O)(=O)NCc3ccccc3)ccc2n1Cc1ccccc1` was tested, and the inhibition [1] was 42%.

`O=C(O)c1ccc(CCn2c(C(=O)O)cc3cc([N+](=O)[O-])ccc32)cc1` showed an inhibition [1] of 31.7%.

Compound `O=C(O)c1cc2cc(S(=O)(=O)N(Cc3ccccc3)Cc3ccccc3)ccc2n1Cc1ccccc1` has an inhibition [2] of 20%, an inhibition [3] of 0% and an inhibition [1] of 41%.

In the case of `O=C(O)c1cc2cc(S(=O)(=O)NCCc3ccccc3)ccc2n1CCc1ccccc1`, the inhibition [1] is reported as 57.7%.

Work on `O=C(O)c1cc2cc([N+](=O)[O-])ccc2n1Cc1ccccc1` yielded an inhibition [1] of 51.3%.

Compound `O=C(O)c1ccc(CN(Cc2ccc(C(=O)O)cc2)S(=O)(=O)c2ccc3c(c2)cc(C(=O)O)n3Cc2ccc(C(=O)O)cc2)cc1` has an inhibition [1] of 79%.

With `O=C(O)c1ccc(Cn2cc(C(=O)O)c3cc([N+](=O)[O-])ccc32)cc1` the inhibition [1] was 54%.

`O=C(O)c1cc2cc([N+](=O)[O-])ccc2n1CCCc1ccccc1` was tested, and the IC50 (Pannexin-1) was 23.1 µM and the inhibition [1] was 65.5%.

Work on `O=C(O)c1cn(CCc2ccccc2)c2ccc([N+](=O)[O-])cc12` yielded an inhibition [1] of 52.7%.

`O=C(O)c1cn(CCCCc2ccccc2)c2ccc([N+](=O)[O-])cc12` was tested, and the inhibition [1] was 65.7%.

With `O=C(O)c1cc2cc([N+](=O)[O-])ccc2n1CCc1ccccc1` the inhibition [1] was 56.3%.

For `O=C(O)c1cc([N+](=O)[O-])ccc1NCCCc1ccccc1` [5-NITRO-2-PHENYLPROPYLAMINOBENZOIC ACID [NPPB]], the IC50 (Pannexin-1) was 50 µM.

For `O=C(O)c1cc2cc(N(Cc3ccccc3)Cc3ccccc3)ccc2n1Cc1ccccc1`, the Activity (Mus musculus [4]) was “inactive” and the inhibition [1] was 0%.

`CCN(Cc1cccc(S(=O)(=O)O)c1)c1ccc(C(=C2C=CC(=[N+](CC)Cc3cccc(S(=O)(=O)O)c3)C=C2)c2ccccc2S(=O)(=O)[O-])cc1` was tested, and the IC50 (Pannexin-1) was 0.27 µM.

With `O=C(O)c1ccc(Cn2c(C(=O)O)cc3cc([N+](=O)[O-])ccc32)cc1` the IC50 (Pannexin-1) was 4.9 µM and the inhibition [1] was 61%.

`CCCN(CCC)S(=O)(=O)c1ccc(C(=O)O)cc1` [PROBENECID] was tested, and the IC50 (Pannexin-1) was 150 µM.

Work on `O=C(O)c1ccc(Cn2c(C(=O)O)cc3cc(S(=O)(=O)N(Cc4ccccc4)Cc4ccccc4)ccc32)cc1` yielded an IC50 (Pannexin-1) of 0.25 µM, an inhibition [2] of 0% and an inhibition [3] of 61.8%. The inhibition [1] was 100%.

With `O=C(O)c1cc2cc(S(=O)(=O)N(CCc3ccccc3)Cc3ccccc3)ccc2n1CCc1ccccc1` the inhibition [1] was 37.3%.

With `O=C(O)c1ccc(CNS(=O)(=O)c2ccc3c(c2)cc(C(=O)O)n3Cc2ccc(C(=O)O)cc2)cc1` the Activity (Mus musculus [5]) was “Active”, the IC50 (Pannexin-1) was 0.8 µM and the inhibition [2] was 0%. The Activity (Mus musculus [6]) was “Active”, the inhibition [3] was 0% and the inhibition [1] was 100%.

With `NS(=O)(=O)c1ccc2c(c1)cc(C(=O)O)n2Cc1ccc(C(=O)O)cc1` the inhibition [1] was 61.7%.

`O=C(O)c1cc2cc([N+](=O)[O-])ccc2n1CCCCCc1ccccc1` was tested, and the inhibition [1] was 58%.

For `O=C(O)c1cc2cc(S(=O)(=O)N(Cc3ccccc3)Cc3ccccc3)ccc2n1CCc1ccccc1`, the inhibition [1] was 41.3%.

For `O=C(O)c1cn(CCCc2ccccc2)c2ccc([N+](=O)[O-])cc12`, the IC50 (Pannexin-1) was 12.4 µM, the inhibition [2] was 0% and the Activity (Mus musculus [7]) was “Active”. For the same compound, the Activity (Mus musculus [8]) was “Active”, the inhibition [3] was 0% and the inhibition [1] was 71%.
